Test results from ChEMBL document CHEMBL1124747, “Properties of the nucleic acid photoaffinity labeling agent 3-azidoamsacrine” (J Med Chem, 1990).

What was measured:
[1] = Ability to block cleavage of AG/CT site in AluI enzyme with the light activated test compound, DNA ratio 1(no. of sites=16); += light activation
Procedure, shortened: (§1)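 pBR322 plasmid mixed with drug at 0.015, 0.12 or 0.48 mM (drug:DNA 1:8, 1:1 or 4:1), equilibrated on ice 30 min in the dark in 5 mM potassium phosphate pH 5.5, then irradiated 1 h with a medium-pressure Hg lamp (<340 nm filtered); dark set kept as control. Digested overnight with 10× excess enzyme plus DTT; fragments resolved on 1.2% agarose in TBE.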

[2] = Ability to block cleavage of AG/CT site in AluI enzyme with the light activated test compound, DNA ratio 1:8(no. of sites=16); += light activation; procedure, shortened: as §1
[3] = Ability to block cleavage of AG/CT site in AluI enzyme with the light activated test compound, DNA ratio 4(no. of sites=16); += light activation; procedure, shortened: as §1
[4] = Ability to block cleavage of TTT/AAA site in DraI enzyme with the light activated test compound/DNA ratio 1(no. of sites=3); += light activation; procedure, shortened: as §1
[5] = Ability to block cleavage of GG/CC site in HaeIII enzyme with the light activated test compound/DNA ratio 1:8(no. of sites=22); += light activation; procedure, shortened: as §1
[6] = Ability to block cleavage of GG/CC site in HaeIII enzyme with the light activated test compound/DNA ratio 4(no. of sites=22); += light activation; procedure, shortened: as §1
[7] = Ability to block cleavage of G/ANTC site in Hinf1 enzyme with the light activated test compound/DNA ratio 1(no. of sites=10); += light activation; procedure, shortened: as §1
[8] = Ability to block cleavage of G/ANTC site in Hinf1 enzyme with the light activated test compound/DNA ratio 1:8(no. of sites=10); += light activation; procedure, shortened: as §1
[9] = Ability to block cleavage of C/CGG site in HpaII enzyme with the light activated test compound/DNA ratio 1(no. of sites=26); += light activation; procedure, shortened: as §1
[10] = Ability to block cleavage of C/CGG site in HpaII enzyme with the light activated test compound/DNA ratio 1:8(no. of sites=26); += light activation; procedure, shortened: as §1
[11] = Ability to block cleavage of C/CGG site in HpaII enzyme with the light activated test compound/DNA ratio 4(no. of sites=26); += light activation; procedure, shortened: as §1
[12] = Relative mutation induction for L5178Y cells was evaluated at dose 0.005 mg/mL in dark condition (expt-II); type: functional, Mus musculus
Procedure, shortened: (§2)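 L5178Y suspension cells (3 × 10^6/mL, 5% CO2, 37 °C, shaking) exposed 20 h without activating enzyme; light arm irradiated 6.5 min (Hg lamp, <340 nm filtered). Cells washed, grown 24 h more and kept at 3 × 10^5/mL. Viability from 200 cells in soft agar; TFT (0.1 mg/mL) resistant colonies from 10^6 cells in triplicate dishes, counted at 10 days.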

[13] = Relative mutation induction for L5178Y cells was evaluated at dose 0.005 mg/mL in light condition (expt-II); type: functional, Mus musculus; procedure, shortened: as §2
[14] = Viability of L5178Y cells was evaluated at dose 0.005 mg/mL in light condition (expt-II); type: functional, Mus musculus
Procedure, shortened: (§3)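 L5178Y cells were exposed for 20 h at 3 × 10^6 cells/mL. Light arms then received 6.5 min of Hg-lamp irradiation filtered to remove light below 340 nm. Cells were washed twice in Fischer's medium, grown a further 24 h and held at 3 × 10^5 cells/mL. For viability, 200 cells were plated in soft-agar cloning medium in triplicate dishes, and colonies were counted by an automated counter after 10 days.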

[15] = Relative mutation induction for L5178Y cells was evaluated at dose 0.005 mg/mL in light-I condition (expt-I); type: functional, Mus musculus; procedure, shortened: as §2
[16] = Relative toxicity against mammalian L5178Y cells at dose 0.005 mg/mL in dark-1 condition (expt-I); type: functional, Mus musculus
Procedure, shortened: (§4)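 L5178Y mouse cells in suspension, 3 × 10^6 cells/mL, were exposed for 20 h at 37 °C in a shaker at 150 rpm under 5% CO2, without an activating enzyme. Light arms were irradiated for 6.5 min with a medium-pressure Hg lamp filtered to remove light below 340 nm; dark arms were not. Toxicity was taken as the Coulter-counted density of treated cells versus solvent control.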

[17] = Relative toxicity against mammalian L5178Y cells at dose 0.005 mg/mL in light-1 condition (expt-I); type: functional, Mus musculus; procedure, shortened: as §4
[18] = Viability of L5178Y cells was evaluated at dose 0.005 mg/mL in dark-I condition (expt-I); type: functional, Mus musculus; procedure, shortened: as §3
[19] = Viability of L5178Y cells was evaluated at dose 0.005 mg/mL in light-I condition (expt-I); type: functional, Mus musculus; procedure, shortened: as §3
[20] = Viability of L5178Y cells was evaluated at dose 0.008 mg/mL in light-II condition (expt-I); type: functional, Mus musculus; procedure, shortened: as §3
[21] = Induction frequency for L5178Y cells was evaluated at dose 0.005 mg/mL in dark condition (expt-II); type: functional, Mus musculus; procedure, shortened: as §2
[22] = Induction frequency for L5178Y cells was evaluated at dose 0.005 mg/mL in light condition (expt-II); type: functional, Mus musculus; procedure, shortened: as §2
[23] = Mean value of mutation induction for L5178Y cells was evaluated at dose 0.005 mg/mL in light condition (expt-II); type: functional, Mus musculus; procedure, shortened: as §2
[24] = Mutation frequency for L5178Y cells was evaluated at dose 0.005 mg/mL in light condition (expt-II); type: functional, Mus musculus; procedure, shortened: as §2
[25] = Induction frequency for L5178Y cells was evaluated at dose 0.008 mg/mL in dark-II condition (expt-I); type: functional, Mus musculus; procedure, shortened: as §2
[26] = Mean value of mutation induction for L5178Y cells was evaluated at dose 0.005 mg/mL in light-I condition (expt-I); type: functional, Mus musculus; procedure, shortened: as §2
[27] = Mean value of mutation induction for L5178Y cells was evaluated at dose 0.008 mg/mL in dark-II condition (expt-I); type: functional, Mus musculus; procedure, shortened: as §2
[28] = Ability to block cleavage of GCC/GGC site in NaeI enzyme with the light activated test compound/DNA ratio 1(no. of sites=4); += light activation; procedure, shortened: as §1
[29] = Ability to block cleavage of GCC/GGC site in NaeI enzyme with the light activated test compound/DNA ratio 1:8(no. of sites=4); += light activation; procedure, shortened: as §1
[30] = Ability to block cleavage of […] site in NciI enzyme with the light activated test compound/DNA ratio 4(no. of sites=10); += light activation; procedure, shortened: as §1
[31] = Ability to block cleavage of G/GNCC site in Restriction endonuclease Sau961 with the light activated test compound/DNA ratio 1(no. of sites=15); += light activation; procedure, shortened: as §1
[32] = Ability to block cleavage of G/GNCC site in Restriction endonuclease Sau961 with the light activated test compound/DNA ratio 1:8(no. of sites=15); += light activation; procedure, shortened: as §1
[33] = Half-life was evaluated in water in the presence of light; type: ADME
[34] = Relative toxicity against mammalian L5178Y cells at dose 0.008 mg/mL in dark-2 condition (expt-I); type: functional, Mus musculus; conditions: in the assay text read “0.008 µg/mL” for “0.008 mg/mL”; procedure, shortened: as §4

## COc1cc(NS(C)(=O)=O)ccc1Nc1c2ccccc2nc2cc(N=[N+]=[N-])ccc12.Cl
[1]
  Blockage activity: Light activation
[2]
  Blockage activity: Light activation
[3]
  Blockage activity: Light activation
[4]
  Blockage activity: Light activation
[5]
  Blockage activity: Light activation
[6]
  Blockage activity: Light activation
[7]
  Blockage activity: Light activation
[8]
  Blockage activity: Light activation
[9]
  Blockage activity: Light activation
[10]
  Blockage activity: Light activation
[11]
  Blockage activity: Light activation
[12]
  Relative activity: 124
[13]
  Relative activity: 28
[14]
  Viability: 35.7
[15]
  Relative activity: 30
[16]
  Relative toxicity: 69
[17]
  Relative toxicity: 69
[18]
  Viability: 66.7
[19]
  Viability: 57
[20]
  Viability: 0
[21]
  Induced frequency: 366
[22]
  Induced frequency: 411
[23]
  Mean value: 114.3
[24]
  Mutation frequency: 640 10e6 F
[25]
  Induced frequency: 457
[26]
  Mean value: 123.7
[27]
  Mean value: 63
[28]
  Blockage activity: Light activation
[29]
  Blockage activity: Light activation
[30]
  Blockage activity: Light activation
[31]
  Blockage activity: Light activation
[32]
  Blockage activity: Light activation
[33]
  half-life: 2.02 min
[34]
  Relative toxicity: 55
